# A selection: hits, their analogues and other compounds. The true share with any hit is near 2.9%.
# TRPC4 agonist: activators of mouse TRPC4 channel | Q9QUQ5 | HEK293 TRPC4beta/mu-opioid, Fluo4 calcium fluorescence; stronger effect = higher value | B-score at 10 µM | actives 0.49% (n = 310,000) | AID 2237;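 active = B-score above 5 SD of library B-scores, and initial fluorescence ratio not above library mean plus 5 SD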;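 note: positive B-score marks a calcium rise read as TRPC4 activation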
#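 Technique: kinetic Fluo4 calcium fluorescence; Test system: TRPC4beta and mu-opioid receptor HEK293 stable cells; Measure: B-scored integrated calcium fluorescence ratio; Benchmarks: low control buffer alone, high control maximal DAMGO; Schedule: 45 min room-temperature Fluo4 loading, 110 s read.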
# TRPC4 inh: blocks the mouse TRPC4 cation channel; Q9QUQ5; HEK293 TRPC4beta/mu-opioid, DAMGO-evoked Fluo4 calcium flux; stronger effect = lower value; B-score at 10 µM; actives 0.39% (n = 300,000); AID 2247;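 active = B-score over 3 SD under the library average, no early fluorescence shift, positive overall ratio signal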
#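 Material: HEK293 cells with stable TRPC4beta plus mu-opioid receptor expression / Probe or stimulus: DAMGO in two steps, submaximal then maximal / Compound: single concentration per test compound / Technique: kinetic Fluo4 fluorescence imaging of calcium influx / Read-out: per-well B score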
# TRPC4 potent: TRPC4 (mouse) allosteric potentiation; HEK293 TRPC4beta/mu-opioid, DAMGO EC20, Fluo-4 Ca2+ flux; stronger effect = higher value; Q9QUQ5; actives 0.42% (n = 310,000); B-score at 10 µM;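 active = B-score of calcium response area above 5 SD of library B-scores, with initial fluorescence ratio within 5 SD of library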;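 note: B-score of integrated fluorescence ratio over time as area under calcium response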
# TRPC6 inh: mouse TRPC6 channel inhibition; actives 1.1% (n = 310,000); HEK293-TRPC6, membrane potential dye, ACh-evoked depolarization; stronger effect = lower value; B-score at 10 µM; AID 2553; Q61143;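 active = B-score under library mean minus 3 SD, initial fluorescence not abnormally high, positive integrated signal ratio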;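 note: B-score derived from integrated fluorescence ratio over the kinetic read; more negative B-score means stronger inhibition of depolarization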
# Kir21 inh: blocks the mouse Kir2.1 inward-rectifier potassium channel. P35561. HEK293-Kir2.1, FluxOR thallium flux fluorescence; stronger effect = lower value. B-score at 10 µM. actives 0.85% (n = 310,000);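 active = fluorescence ratio B-score at or below minus 3 SD of library scores, with starting-brightness B-score within 2 SD, cut at about -4.2 in these data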;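 note: channel flux triggered by added potassium and thallium sulfate stimulus; B-score of peak minus minimum fluorescence over baseline after thallium stimulus; more negative B-score means stronger Kir2.1 block with less thallium influx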
# Target sequence (P35561 whole entry, looked up): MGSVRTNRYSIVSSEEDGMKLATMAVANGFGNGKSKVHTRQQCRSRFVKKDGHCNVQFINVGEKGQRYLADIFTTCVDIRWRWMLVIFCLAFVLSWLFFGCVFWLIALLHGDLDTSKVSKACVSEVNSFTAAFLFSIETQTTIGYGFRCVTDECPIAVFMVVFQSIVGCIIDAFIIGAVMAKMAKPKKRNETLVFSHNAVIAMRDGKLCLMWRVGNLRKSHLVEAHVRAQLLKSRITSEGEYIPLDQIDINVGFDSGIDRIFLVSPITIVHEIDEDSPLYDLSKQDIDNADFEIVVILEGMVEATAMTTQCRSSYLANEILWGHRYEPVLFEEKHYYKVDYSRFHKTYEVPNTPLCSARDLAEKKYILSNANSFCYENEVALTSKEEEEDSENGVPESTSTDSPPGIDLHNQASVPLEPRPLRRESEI
# TRPC6 activator: mouse TRPC6 channel activation | AID 2550 | Q61143 | actives 0.13% (n = 310,000) | HEK293-TRPC6 membrane potential dye fluorescence; stronger effect = higher value | B-score at 10 µM;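 active = B-score of the integrated fluorescence ratio above library mean plus 3 SD, and starting fluorescence ratio within library mean plus 5 SD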;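 note: higher score means more depolarization so channel activation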
# TRPC4 sel inh 2: mouse TRPC4 off-target activity of TRPC6 inhibitors, second screen | AID 2776 | actives 42% (n = 920) | inhibition, % at 10 µM | shares compounds with TRPC6 inh | HEK293 TRPC4/MOR, membrane potential dye fluorescence; channel activated by saturating DAMGO dose;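 active = compounds whose fluorescence signal differed from control wells by over 3 SD, either direction, in both duplicate plates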
# TRPC4 spec: mouse TRPC4 off-target activity of TRPC6 inhibitors. shares compounds with TRPC6 inh. HEK293 TRPC4/mu-opioid, membrane potential fluorescence. activity change, negative = inhibition, % at 10 µM. actives 61% (n = 920). AID 2777;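 active = rise or fall in signal beyond 3 SD of buffer-only wells in both replicate plates, either sign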;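 note: integrated kinetic ratio of fluorescence range over baseline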
# HEK293 MPD ctr 2-1: second counter-screen for TRPC6 inhibitors: parental HEK293 cells. shares compounds with TRPC6 inh. signal change vs control, % at 10 µM. actives 31% (n = 920). parental HEK293 membrane potential dye fluorescence; maximal acetylcholine challenge after compound addition;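 active = membrane potential signal moving either way by over 3 SD of the maximum-effect control, in both duplicate plates, meaning non-specific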
# HEK293 MPD ctr-1: checks TRPC6 inhibitor effects in parental HEK293 cells; actives 60% (n = 920); membrane potential signal change, % at 10 µM; shares compounds with TRPC6 inh; AID 2780; parental HEK293 membrane potential dye fluorescence;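 active = membrane potential signal shifting up or down by more than 3 SD of buffer-only wells, on both duplicate plates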
# HEK293 MPD ctr-2: checks TRPC6 modulator effects in parental HEK293 cells | actives 51% (n = 2,400) | membrane potential dye fluorescence | shares compounds with TRPC6 inh | AID 488924 | membrane potential signal change, % at 10 µM;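 active = membrane potential signal moves up or down beyond 5 SD from buffer-only wells, on both duplicate plates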
# HEK293 MPD ctr 2-2: parental HEK293 nonspecific activity of TRPC6 modulators, second screen; shares compounds with TRPC6 inh; membrane potential dye fluorescence; after compound, maximal acetylcholine stimulation; actives 14% (n = 2,400); inhibition, % at 10 µM;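 active = membrane potential signal drops by more than 5 SD from the mean control signal, in both duplicate plates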;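 note: plate controls were acetylcholine ECmax control wells for no effect and buffer only wells for full effect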
# TRPC4 ctr mod: tests whether TRPC6 modulators also affect mouse TRPC4 | actives 69% (n = 2,400) | AID 488927 | shares compounds with TRPC6 inh | HEK293 TRPC4/mu-opioid, membrane potential fluorescence | percent change from control (negative = decrease, positive = increase), % at 10 µM;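 active = membrane potential signal moved up or down beyond 5 SD of buffer control wells, in both duplicate plates, actives on both sides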;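 note: plate controls were assay buffer wells for no effect and DAMGO maximal-effect wells for full effect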
# TRPC4 ctr inh 2: second selectivity test of TRPC6 modulators against mouse TRPC4; shares compounds with TRPC6 inh; HEK293 TRPC4/mu-opioid, membrane potential dye fluorescence; stimulated with maximal-effect DAMGO; inhibition, % at 10 µM; actives 55% (n = 2,400); AID 488928;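 active = drop in membrane potential signal beyond 5 SD of the control wells in both duplicate plates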;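 note: TRPC4 counter screen for TRPC6 hits run under conditions tuned for TRPC6 not TRPC4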
# TRPC6 inh conf: confirmation of mouse TRPC6 inhibitors | shares compounds with TRPC6 inh | HEK293-TRPC6, membrane potential dye, ACh-evoked depolarization | inhibition, % at 10 µM | actives 43% (n = 3,300) | AID 488960;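 active = fluorescence ratio falls more than 5 SD below the full-stimulation control mean, in both duplicate runs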;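 note: integrated fluorescence ratio of peak minus minimum over baseline after agonist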
# TRPC6 act conf: mouse TRPC6 activator confirmation. shares compounds with TRPC6 inh. HEK293-TRPC6 membrane potential dye fluorescence, FDSS. activation, % at 10 µM. actives 11% (n = 2,800);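 active = ratio signal rise beyond 5 SD above unstimulated control wells' mean, seen in both duplicate runs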;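 note: plate controls were buffer EC0 wells for no effect and acetylcholine ECmax response for full effect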
# Numbers without * were called inactive; i = inactive; . = not tested or not shown.
SMILES,TRPC4 agonist,TRPC4 inh,TRPC4 potent,TRPC6 inh,Kir21 inh,TRPC6 activator,HEK293 MPD ctr-2,HEK293 MPD ctr 2-2,TRPC4 ctr mod,TRPC4 ctr inh 2,TRPC6 inh conf,TRPC6 act conf,others
CC(C)(C)NC(=O)C(c1ccc(O)cc1)N(Cc1ccco1)C(=O)CCC(=O)Nc1ccccn1 (stereo not drawn),i,i,i,i,-1.6,i,.,.,.,.,.,.,
CCOc1ccc(S(=O)(=O)NCc2ccc3c(c2)OCO3)cc1C(=O)O,i,i,i,i,0.03,i,.,.,.,.,.,.,
c1ccc(-c2csc3ncnc(N4CCOCC4)c23)cc1,i,i,i,i,-0.48,i,.,.,.,.,.,.,
O=C(CNC(=O)Cc1ccccc1)NCC(=O)OCc1ccccc1,i,i,i,i,-0.14,i,.,.,.,.,.,.,
COc1ccc(CCn2c(=N)c(C(=O)N3CCN(C)CC3)cc3c(=O)n4ccccc4nc32)cc1,i,i,i,-7.2*,0.26,i,-274%*,84%*,-50%*,62%*,68%*,i,
Cc1ccccc1-n1cc(CNC(=O)CCc2nnc(CCc3ccccc3)o2)cn1,i,i,i,i,1.6,i,.,.,.,.,.,.,
COc1ccc(CN(C(=O)c2snc(C(N)=O)c2N)C(C(=O)NC2CCCC2)c2ccco2)cc1 (stereo not drawn),i,i,i,i,1.9,i,.,.,.,.,.,.,
O=C(CCOc1ccccc1)NCC(c1ccco1)N1CCCCC1 (stereo not drawn),i,i,i,-5.6*,0.16,i,i,i,12%*,i,i,.,
COc1cccc(C(=O)CC(=O)C(=O)Nc2cc(OC)c(OC)c(OC)c2)c1,i,i,i,i,-0.03,i,.,.,.,.,.,.,
COC(=O)c1[nH]c2ccc(Br)cc2c1NC(=O)CN1CCN(C2CCCCC2)CC1,i,i,i,-17*,-4.2,i,.,.,.,.,94%*,i,TRPC4 sel inh 2=30%*;TRPC4 spec=-24%*;HEK293 MPD ctr 2-1=20%*;HEK293 MPD ctr-1=-268%*
COc1cc(/C=C/C(=O)c2ccc3c(c2)OCCO3)cc(Br)c1OCC(=O)N(C)C,i,i,i,i,-0.14,13*,126%*,i,27%*,i,i,51%*,
CCc1ccc(S(=O)(=O)/N=C2\C=C(Nc3ccc(O)cc3)C(=O)c3ccccc32)cc1,i,i,i,i,0.33,i,.,.,.,.,.,.,
O=C1N(Cc2cccnc2)C[C@@H]2C[C@@H](c3cccc(OC4CCCC4)c3)N3CCC[C@@]123,i,i,i,i,-0.82,i,.,.,.,.,.,.,
Cn1ccnc1C1CCCCN1Cc1nc(Cc2cccc(C(F)(F)F)c2)no1 (stereo not drawn),i,i,i,-5.3*,0.92,i,136%*,i,32%*,27%*,i,.,
CCOC(=O)C(=CNc1ccc(S(N)(=O)=O)cc1)C(=O)OCC,i,i,i,i,0.98,i,.,.,.,.,.,.,
Cc1ccc(-n2ncc(C(=O)N3CCN(C(=O)c4ccco4)CC3)c2C2CCN(C(=O)OC(C)(C)C)CC2)cc1C,i,i,i,-5.6*,-0.72,i,i,i,i,i,i,.,
CN1CCN(CC(=O)Nc2cc(N(C)C)nc3ccccc23)CC1,i,i,i,-6.8*,-1.4,i,-154%*,i,-26%*,44%*,i,i,
O=S(=O)(c1ccc(F)c(F)c1)N1CCN(CCc2ccccc2)CC1,i,i,i,i,0.65,i,.,.,.,.,.,.,
Cc1cc(OCC(=O)Nc2ccc(N3CCN(C)CC3)cc2)ccc1Cl,i,-6*,i,-5.1*,0.61,i,i,i,30%*,52%*,i,i,
CCN1C(=O)/C(=C\N2CCCCCC2)SC1=S,i,i,i,-7.2*,-0.92,i,.,.,.,.,i,i,TRPC4 sel inh 2=i;TRPC4 spec=i;HEK293 MPD ctr 2-1=i;HEK293 MPD ctr-1=i
COc1ccc(N2CCc3c(C)nc4c(OC)cccc4c32)cc1,i,i,i,-8*,-0.6,i,.,.,.,.,58%*,i,TRPC4 sel inh 2=52%*;TRPC4 spec=-24%*;HEK293 MPD ctr 2-1=i;HEK293 MPD ctr-1=-320%*
Cc1ccc(C)n1-c1ccc(C(=O)NC2CCN(Cc3ccccc3)CC2)cc1,i,i,i,-5.1*,-3.3,i,i,i,i,36%*,i,i,
CCNc1c(NS(=O)(=O)c2ccc(OC)cc2)c(=O)oc2ccccc12,i,i,i,i,0,i,.,.,.,.,.,.,
COc1cccc(Cl)c1NC(=O)N1CCN(c2cc(C)nc3ccccc23)CC1,i,i,i,-9.7*,-3.3,i,-146%*,i,-38%*,74%*,48%*,i,
COc1cc(Nc2c3ccccc3nc3ccccc23)cc(OC)c1OC,i,i,i,-7.1*,0.58,i,-132%*,i,-38%*,60%*,i,i,

# Compound activity as filed in PubChem BioAssay.
